For one data set, the system named is CCRF-CEM. In words: Cytotoxicity against CEM cells after 72 hrs. It is filed as functional, Homo sapiens. The procedure, abridged: (§1)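 Cells grown in DMEM with 10% fetal calf serum, 4 mM glutamine, penicillin/streptomycin, 37 °C, 5% CO2. About 1.25×10^5 cells/mL seeded and stabilized 3 h. Compounds added in DMSO as serial (usually 6- and 4-fold) dilutions, top well usually 50 µM, DMSO final ≤0.6%. After 72 h, Calcein AM for 1 h, fluorescence read. Survival taken vs DMSO controls; TCS50 from dose-response curves; mean ± SD of three experiments.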

In the next data set the test system is MCF7. In words: Cytotoxicity against MCF7 cells after 72 hrs. It is filed as functional, Homo sapiens. Summed up:
as §1

The next data set relates to K562. Nature of the data set: Cytotoxicity against K562 cells after 72 hrs. It is filed as functional, Homo sapiens. Summed up:
as §1

Data set [1] in a line: Cytotoxicity against ARN8 cells after 72 hrs. It is filed as functional, Homo sapiens. The procedure, abridged:
as §1

The subject of another data set is G-361. Nature of the data set: Cytotoxicity against human G361 cells after 72 hrs. It counts as functional. Summed up:
as §1

For the next data set, the system named is HeLa. In words: Cytotoxicity against HeLa cells after 72 hrs. It counts as functional, Homo sapiens. Summed up: as §1
A further data set relates to HOS. In words: Cytotoxicity against HOS cells after 72 hrs. It counts as functional, Homo sapiens. Summed up:
as §1

The test system of another data set is A549. In words: Cytotoxicity against A549 cells after 72 hrs. It is filed as functional, Homo sapiens. The procedure, abridged:
as §1

Data set [2] is described as follows: Cytotoxicity against mouse NIH 3T3 cells after 72 hrs. It counts as cell-based, NIH3T3. The settings on record: read-out: TCS50. The procedure, abridged: as §1

For the compound `COc1ccc(C(=O)O[C@H]2[C@H](O[C@H]3C[C@H]4[C@@H]5CC=C6C[C@@H](O)CC[C@]6(C)[C@H]5CC[C@]4(C)[C@@]3(O)[C@H](C)C(=O)CCC(C)C)OC[C@@H](O)[C@@H]2O)cc1`, the TCS50 came out at 1000 nM with CCRF-CEM; 3500 nM with MCF7; 1800 nM with K562; 1500 nM in data set [1]; 3500 nM in the data set with G-361; 2300 nM in the data set on HeLa. The TCS50 with HOS and with A549 was 7200 nM each time. Further, the CC50 at 72 h in data set [2] is more than 50 µM.
As for `CCCC(=O)[C@@H](C)[C@@]1(O)[C@@H](O[C@@H]2OC[C@H](O)[C@@H](O[C@@H]3OC[C@@H](O)[C@H](O)[C@H]3OC(=O)c3ccc(OC)cc3)[C@@H]2OC(C)=O)C[C@H]2[C@@H]3CC=C4C[C@@H](O)CC[C@]4(C)[C@H]3CC[C@@]21C`, the TCS50 in the data set on CCRF-CEM was 0.5 nM; in the data set on MCF7 it was 90 nM; with K562, 1.4 nM; in [1], 3 nM; in the data set with G-361, 3100 nM; in the data set with HeLa, 12 nM. Also, the TCS50 in the data set with HOS stood at 140 nM; with A549 it was 0.9 nM. In addition, the CC50 at 72 h in data set [2] is more than 50 µM.
As to `COc1ccc(C(=O)O[C@H]2[C@H](O[C@@H]3[C@@H](OC(C)=O)[C@H](O[C@H]4C[C@H]5[C@@H]6CC=C7C[C@@H](O)CC[C@]7(C)[C@H]6CC[C@]5(C)[C@@]4(O)[C@H](C)C(=O)CCC(C)C)OC[C@@H]3O)OC[C@@H](O)[C@@H]2O)cc1`, the TCS50 in the data set on CCRF-CEM worked out at 0.3 nM; in the data set on MCF7 it was 50 nM; in the data set on K562, 0.8 nM; in data set [1] it was 4 nM; in the data set on G-361, 1000 nM; in the data set on HeLa, 8 nM. Further, the TCS50 is recorded as 40 nM in the data set with HOS and 0.5 nM in the data set with A549. For the same compound, in [2], the CC50 at 72 h is more than 50 µM.
For `CC(=O)O[C@H]1[C@H](O[C@H]2C[C@H]3[C@@H]4CC=C5C[C@@H](O)CC[C@]5(C)[C@H]4CC[C@]3(C)[C@@]2(O)[C@H](C)C(=O)CCC(C)C)OC[C@H](O)[C@@H]1O`, the TCS50 came to 200 nM in the data set with CCRF-CEM; 1300 nM in the data set with MCF7; 430 nM in the data set on K562; 1950 nM in data set [1]; 2200 nM in the data set with G-361; 570 nM in the data set on HeLa. Further, the TCS50 in the data set on HOS and with A549 was 4200 nM in each case. Further, the CC50 at 72 h in [2] was more than 50 µM.
As to `CCCCCC(=O)[C@@H](C)[C@@]1(O)[C@@H](O[C@@H]2OC[C@H](O)[C@H](O[C@@H]3OC[C@@H](O)[C@H](O)[C@H]3OC(=O)c3ccc(OC)cc3)[C@H]2OC(C)=O)C[C@H]2[C@@H]3CC=C4C[C@@H](O)CC[C@]4(C)[C@H]3CC[C@@]21C`, the TCS50 with CCRF-CEM came to 0.2 nM; in the data set with MCF7 it was 40 nM; with K562, 0.7 nM; in data set [1], 0.6 nM; in the data set on G-361, 1400 nM; in the data set on HeLa it was 8 nM. Besides, the figures for the TCS50 in the data set on HOS and in the data set with A549 were 42 nM and 0.5 nM, respectively. In addition, in data set [2], the CC50 at 72 h was more than 50 µM.
As to `CCCCCOC[C@@H](C)[C@@]1(O)[C@@H](O[C@@H]2OC[C@H](O)[C@H](O[C@@H]3OC[C@@H](O)[C@H](O)[C@H]3OC(=O)c3ccc(OC)cc3)[C@H]2OC(C)=O)C[C@H]2[C@@H]3CC=C4C[C@@H](O)CC[C@]4(C)[C@H]3CC[C@@]21C`, the TCS50 in the data set with CCRF-CEM is less than 200 nM; with MCF7, 860 nM; in the data set on K562, less than 400 nM; in [1], less than 400 nM; in the data set with G-361 it was 1900 nM; with HeLa, 350 nM. Besides, the TCS50 is recorded as 1800 nM with HOS and less than 200 nM in the data set with A549. Further, the CC50 at 72 h in data set [2] was more than 50 µM.
As for `COc1ccc(C(=O)O[C@H]2[C@H](O[C@@H]3[C@@H](OC(C)=O)[C@H](O[C@@H](CCC(C)C)[C@@H](C)[C@@]4(O)C(=O)C[C@H]5[C@@H]6CC=C7C[C@@H](O)CC[C@]7(C)[C@H]6CC[C@@]54C)OC[C@@H]3O)OC[C@@H](O)[C@@H]2O)cc1`, the TCS50 in the data set on CCRF-CEM was 280 nM; in the data set on MCF7 it was 3400 nM; in the data set with K562, 430 nM; in data set [1], 500 nM; in the data set with G-361, 14400 nM; in the data set on HeLa it was 1000 nM. The results for the TCS50 with HOS and in the data set with A549 were 11700 nM and 480 nM, respectively. Further, in data set [2], the CC50 at 72 h is more than 50 µM.
Regarding `COc1cccc2c1C(=O)c1c(O)c3c(c(O)c1C2=O)C[C@@](O)(C(C)=O)C[C@@H]3O[C@H]1C[C@H](N)[C@H](O)[C@H](C)O1` [DAUNORUBICIN], the TCS50 came out at 62 nM with CCRF-CEM; 140 nM with MCF7; 230 nM in the data set on K562; 670 nM with G-361; 670 nM in the data set on HeLa; 330 nM in the data set with HOS.

The values above are taken from ChEMBL document CHEMBL1146230, “New analogues of the potent cytotoxic saponin OSW-1” (J Med Chem, 2007).
